The target in data set [1] is T1, Androgen receptor (Mus musculus) (UniProt P19091).
T1 sequence (whole entry): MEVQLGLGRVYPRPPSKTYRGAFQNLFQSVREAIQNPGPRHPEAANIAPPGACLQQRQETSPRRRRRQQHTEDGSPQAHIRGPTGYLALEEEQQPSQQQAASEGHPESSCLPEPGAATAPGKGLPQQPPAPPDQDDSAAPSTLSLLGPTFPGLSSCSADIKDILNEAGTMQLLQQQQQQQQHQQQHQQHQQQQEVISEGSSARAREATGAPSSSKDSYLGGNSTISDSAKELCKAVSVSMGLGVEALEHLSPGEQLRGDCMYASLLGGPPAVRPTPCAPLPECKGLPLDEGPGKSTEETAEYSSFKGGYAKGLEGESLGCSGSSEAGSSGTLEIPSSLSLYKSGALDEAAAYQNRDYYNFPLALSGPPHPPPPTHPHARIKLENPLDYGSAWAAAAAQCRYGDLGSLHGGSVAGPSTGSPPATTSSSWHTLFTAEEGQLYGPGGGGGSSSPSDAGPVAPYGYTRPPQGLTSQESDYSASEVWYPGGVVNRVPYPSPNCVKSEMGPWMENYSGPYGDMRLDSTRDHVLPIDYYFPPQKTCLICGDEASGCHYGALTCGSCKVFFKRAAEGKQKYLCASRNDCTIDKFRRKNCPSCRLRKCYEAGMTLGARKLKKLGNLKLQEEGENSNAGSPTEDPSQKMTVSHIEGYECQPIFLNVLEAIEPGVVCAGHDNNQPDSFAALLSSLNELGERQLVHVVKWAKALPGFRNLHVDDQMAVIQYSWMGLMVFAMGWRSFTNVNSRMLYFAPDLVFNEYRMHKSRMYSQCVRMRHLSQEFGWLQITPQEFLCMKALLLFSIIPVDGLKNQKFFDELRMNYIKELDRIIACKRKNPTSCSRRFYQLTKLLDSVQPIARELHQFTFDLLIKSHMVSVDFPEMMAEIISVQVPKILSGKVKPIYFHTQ
Briefly: Agonist activity at mouse androgen receptor at 10 uM after 24 hrs by cell-based luciferase reporter gene assay relative to control. Put shortly:
(§1)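 Transcriptional activity is expressed as a percentage after 10 μM compound, given alone for agonist mode or with 10 nM DHT for antagonist mode. Data are from triplicate experiments.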

Another data set deals with MEF. The data set can be described thus: Cytotoxicity against mouse MEF cells at 10 uM after 4 days by MTS/PMS assay. Particulars: 96 h. It is filed as cell-based.
Data set [2] has as its target T2, Androgen receptor (Mus musculus, UniProt P19091).
T2 sequence (P19091 whole entry): T1 sequence (whole entry)
Briefly: Antagonist activity at mouse androgen receptor assessed as inhibition of transactivation after 24 hrs by cell-based luciferase reporter gene assay.

Data set [3] concerns LNCaP. The data set can be described thus: Cytotoxicity against human androgen-dependent LNCAP cells at 10 uM after 7 days by MTS/PMS assay relative to control. In kind it is functional. To be noted: for inhibition of growth at 10 µM: 168 h, read-out: GI.
Data set [4] deals with T3, Androgen receptor (Homo sapiens) (UniProt P10275).
T3 sequence (whole entry): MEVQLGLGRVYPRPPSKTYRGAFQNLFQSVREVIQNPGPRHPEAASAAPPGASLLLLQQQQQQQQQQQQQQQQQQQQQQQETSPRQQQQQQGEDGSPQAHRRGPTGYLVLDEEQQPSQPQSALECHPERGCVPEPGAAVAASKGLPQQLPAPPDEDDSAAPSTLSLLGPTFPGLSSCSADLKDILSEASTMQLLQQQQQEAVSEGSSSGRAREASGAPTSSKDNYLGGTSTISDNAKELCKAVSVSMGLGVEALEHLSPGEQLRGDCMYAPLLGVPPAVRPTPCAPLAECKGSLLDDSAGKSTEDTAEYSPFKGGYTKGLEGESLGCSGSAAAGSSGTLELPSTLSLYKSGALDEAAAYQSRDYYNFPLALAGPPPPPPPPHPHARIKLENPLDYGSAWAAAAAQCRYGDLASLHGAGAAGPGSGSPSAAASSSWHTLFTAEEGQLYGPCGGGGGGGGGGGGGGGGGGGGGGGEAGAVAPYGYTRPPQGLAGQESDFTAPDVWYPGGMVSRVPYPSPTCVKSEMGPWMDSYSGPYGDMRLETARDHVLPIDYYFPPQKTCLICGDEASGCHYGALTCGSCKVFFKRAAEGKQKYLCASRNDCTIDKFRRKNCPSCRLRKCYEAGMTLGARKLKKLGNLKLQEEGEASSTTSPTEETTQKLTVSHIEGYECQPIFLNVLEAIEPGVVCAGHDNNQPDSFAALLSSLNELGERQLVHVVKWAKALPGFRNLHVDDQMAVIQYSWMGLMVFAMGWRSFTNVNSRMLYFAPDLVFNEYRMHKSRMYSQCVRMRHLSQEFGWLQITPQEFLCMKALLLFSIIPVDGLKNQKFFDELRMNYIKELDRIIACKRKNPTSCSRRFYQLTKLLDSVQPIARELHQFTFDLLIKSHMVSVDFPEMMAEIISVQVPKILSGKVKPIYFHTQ
Briefly: Inhibition of DHT-induced androgen receptor-mediated GFP-AR protein nuclear translocation in human PPC1 cells at 10 uM after 1 hr by DAPI staining-based fluorescence microscopic analysis. It is filed as cell-based. To be noted: PPC-1.

The subject of data set [5] is LNCaP. Briefly: Cytotoxicity against human androgen-dependent LNCAP cells after 6 days by MTS/PMS assay. It is filed as functional, cell-based. To be noted: 144 h.
Data set [6] in a line: (§2) Cytotoxicity against human androgen-independent/AR-positive C4-2 cells […] after 4 days by MTS/PMS assay. It is filed as functional, cell-based. Particulars: LNCaP C4-2, 96 h.
Data set [7] addresses T3, Androgen receptor (Homo sapiens). Briefly: Inhibition of androgen receptor-mediated SRC1 coactivator recruitment in human PPC1 cells at 10 uM after 1 hr by DAPI staining-based fluorescence microscopic analysis. In kind it is cell-based. To be noted: PPC-1.
The target is the same in data set [8]. Briefly: Inhibition of androgen receptor-mediated SRC2 coactivator recruitment in human PPC1 cells at 10 uM after 1 hr by DAPI staining-based fluorescence microscopic analysis. In kind it is cell-based. Particulars: PPC-1.
For data set [9], the target named is T2, Androgen receptor. Briefly: Displacement of [3H] ]5alpha-DHT from mouse androgen receptor expressed in monkey COS7 cells after 2 hrs by scintillation counting analysis. It is filed as cell-based, COS-7.
Data set [10] deals with T1, Androgen receptor (Mus musculus). The data set can be described thus: Antagonist activity against mouse androgen receptor assessed as reduction of 10 nM DHT-induced transcriptional activity at 10 uM after 24 hrs by cell-based luciferase reporter gene assay relative to control. Put shortly: as §1
For a further data set, the system named is PPC-1. The data set can be described thus: Cytotoxicity against human androgen-independent/AR-negative PPC1 cells after 3 days by MTS/PMS assay. It is filed as functional, cell-based.
A further data set has as its system LNCaP C4-2. Described as §2. It is filed as functional, cell-based.

Calls of active or inactive are those of the source. No cut-off for these calls is given here.

For the molecule `CCOc1ccc2c(c1)CCN(c1ccc(C(=O)Nc3cccc(C)n3)cn1)C2`, the results for the Activity (in data set [1]; in the data set with MEF) were 3.9% and “Non-toxic”, respectively. Besides, the figures for the IC50 (at Androgen receptor [2]; with LNCaP [5]; in data set [6]) were 460 nM, 1470 nM and 11.8 µM, respectively. Further, in the data set with LNCaP [3], the inhibition of growth at 10 µM stood at 80%. For the same molecule, the inhibition result in data set [4], in data set [7] and in data set [8] was “Active” throughout. Moreover, the Ki at Androgen receptor [9] was more than 50 µM. The inhibition in [10] stood at 95.1%. Also, in the data set with PPC-1, the outcome was inactive.
In turn, `COc1cccc(NC(=O)c2ccc(N3CCc4cc(OC)ccc4C3)nc2)c1` had an Activity in data set [1] of 3.1%. In addition, in data set [10], the inhibition is 95.7%.
In the case of `O=C(Nc1ccccn1)c1ccc(N2CCc3ccccc3C2)nc1`, the Activity in [1] was 5.6%. In addition, in [10], the inhibition was determined as 86.4%.
For the molecule `COc1ccc(CNC(=O)c2ccc(N3CCc4ccccc4C3)nc2)cc1`, the Activity in data set [1] came out at 9%. Besides, in [10], the inhibition was 58.2%.
With `O=C(Nc1ccccc1)c1ccc(C(=O)N2CCc3ccccc3C2)nc1`, the Activity in data set [1] is 7.8%. Also, in data set [10], the inhibition came to 33.1%.
The corresponding values for `O=C(Nc1ccccn1)c1ccc(Cl)nc1` are 4.9% and “inactive”.
Taken in the same sequence, the figures for `CCOc1ccc2c(c1OC)CCN(c1ccc(C(=O)Nc3cccc(OC)c3)cn1)C2` were 1.8% and 91.4%.
The corresponding values for `COc1cc2c(cc1OC)CN(c1ccc(C(=O)Nc3ccc(C)cn3)cn1)CC2` are 2.8% and 67.6%.
In turn, `COc1cc2c(cc1OC)CN(c1ccc(C(=O)Nc3ccccn3)cn1)CC2` registered an Activity in data set [1] of 2.5%. Moreover, the inhibition in data set [10] turned out to be 84.5%.
Take `Cc1ccnc(NC(=O)c2ccc(Cl)nc2)c1`: the Activity in data set [1] is 6.4%. Further, the inhibition entry in data set [10] was “inactive”.
The corresponding values for `Cc1ccc(NC(=O)c2ccc(Cl)nc2)nc1` are 4.9% and 43.1%.
For `COc1ccc2c(c1OC)CCN(c1ccc(C(=O)Nc3cccc(C)n3)cn1)C2`, the Activity in data set [1] is 4.7%; with MEF it was “Non-toxic”. Besides, the half-maximal inhibitory concentration (IC50) on Androgen receptor [2] was determined as 990 nM; with LNCaP [5], 680 nM; in [6], 2.5 µM. Further, the inhibition of growth at 10 µM in the data set with LNCaP [3] is 90%. The inhibition result in data set [4], in [7] and in [8] was “Active” in each case. At Androgen receptor [9], this molecule showed a Ki of 25.6 µM. Besides, the inhibition in [10] worked out at 95.6%. Besides, in the data set with PPC-1, the result was inactive.
The molecule `COc1ccc(CNC(=O)c2ccc(N3CCCCC3)nc2)cc1` came in with an Activity in [1] of 11.1%. For the same molecule, the inhibition in data set [10] was 19.4%.
As to `CCOc1ccc2c(c1OCC)CCN(c1ccc(C(=O)Nc3cccc(OC)c3)cn1)C2`, the Activity in [1] stood at 0.4%. For the same molecule, in data set [10], the inhibition was 87.9%.
The corresponding values for `Cc1cccc(NC(=O)c2ccc(N3CCc4cc(OCc5ccccc5)ccc4C3)nc2)n1` are 4.5% and 61.3%.
In [1], `Cc1ccccc1NC(=O)c1ccc(N2CCc3ccccc3C2)nc1` yielded an Activity of 10.4%. Besides, the inhibition in data set [10] came out at 49.7%.
Taken in the same sequence, the figures for `COc1cc2c(c(OC)c1OC)CCN(c1ccc(C(=O)Nc3cccc(C)n3)cn1)C2` were 0.8% and 89.1%.
The corresponding values for `Cc1cccnc1NC(=O)c1ccc(N2CCc3ccccc3C2)nc1` are 5% and 64.1%.
Taken in the same sequence, the figures for `O=C(Nc1ccccn1)c1ccc(C(=O)N2CCc3ccccc3C2)nc1` were 15% and 4.5%.
On to `CCOc1ccc2c(c1OCc1ccccc1)CCN(c1ccc(C(=O)Nc3cccc(OC)c3)cn1)C2`, for which, in [1], the Activity was 0.5%. Besides, the inhibition in data set [10] worked out at 78.6%.
Molecule `O=C(Nc1ccccc1)c1ccc(N2CCc3ccccc3C2)nc1` yielded an Activity in [1] of 8.7%. Also, the inhibition in data set [10] worked out at 68.9%.
Taken in the same sequence, the figures for `COc1ccc2c(c1)CCN(c1ccc(C(=O)Nc3ccc(C)cn3)cn1)C2` were 5.2% and 86.9%.
Consider `CCOc1c(Cl)c(Cl)c2c(c1OCC)CCN(c1ccc(C(=O)Nc3cccc(C)n3)cn1)C2`, for which the Activity in data set [1] was found to be 2.6%. Further, in [10], the inhibition worked out at 30.5%.
`Cc1cccc(NC(=O)c2ccc(N3CCc4ccccc4C3)nc2)n1`: in [1], the Activity stood at 3%. Further, the IC50 at Androgen receptor [2] amounted to 4450 nM. The “growth inhibition (GI)” value with LNCaP [3] and in the data set with LNCaP C4-2 was “Active” each time. For the same molecule, the inhibition result in data set [7] and in data set [8] was “Active” each time. The molecule also came in with a Ki at Androgen receptor [9] of 1.46 µM. The inhibition in [10] stood at 89.9%. In addition, the result in the data set on PPC-1 was inactive.

These data come from ChEMBL document CHEMBL2331274, “SAR based design of nicotinamides as a novel class of androgen receptor antagonists for prostate cancer” (J Med Chem, 2013).
